Source: ChEMBL document CHEMBL1135975, “Design, synthesis, and evaluation of new noncross-linking pyrrolobenzodiazepine dimers with efficient DNA binding ability and potent antitumor activity” (2002)
Several values for one entry are separate records, joined by “and”; a condition that tells them apart may be missing. Equal values may be shown once.

Columns and labels:
Bos taurus [1] = species on record: Bos taurus; assay: Thermal denaturation measured for calf thymus DNA after incubation at 37 degree at 18 h.
Outline: (§1)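 Calf thymus DNA (100 µM in phosphate) with ligand at 20 µM final, a 1:5 ligand/DNA molar ratio, added from concentrated MeOH solution. Buffer was 10 mM sodium phosphate with 1 mM EDTA, pH 7.00. Samples were incubated at 37 °C for 0 or 18 h, then heated at 1 °C/min over 40-90 °C with A260 monitored. Tm was taken from the d(A260)/dT maxima, and ∆Tm given relative to DNA alone.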

Bos taurus [2] = species on record: Bos taurus; assay: Thermal denaturation measured for calf thymus DNA after incubation at 37 degree at 0h.; outline: as §1
Prostatic carcinoma cell = assay: Drug concentration causing 50% lethality against prostate human cancer line; format: functional; settings: read-out: Log LC50 (the source's name) (converted)
Outline: (§2)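 Sixty-line human tumour panel screen: at least five concentrations at 10-fold dilutions, 48 h continuous exposure, growth read by sulforhodamine B protein stain. LC50 is the molar concentration giving 50% cell death (-50% growth) relative to control, as log LC50. Each cancer-type value is the average of 6-8 different cell lines.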

Breast carcinoma cell = assay: Drug concentration causing 50% lethality against breast human cancer line; format: functional; outline: as §2
Homo sapiens = species on record: Homo sapiens; assay: Drug concentration causing 50% lethality against human cancer line nonsmall-cell lung; format: functional; settings: read-out: Log LC50 (the source's name) (converted); outline: as §2
Colon carcinoma cell = assay: Drug concentration causing 50% lethality against human cancer line of colon; format: functional; outline: as §2
Tumor Cell line [3] = assay: In vitro cytotoxicity of drug concentration causing 50% cell death; format: functional, Homo sapiens; settings: read-out: Log LC50 (the source's name) (converted)
Outline: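 Compound tested against sixty human tumour lines from nine cancer types, each line at at least five concentrations at 10-fold dilutions, 48 h continuous exposure, sulforhodamine B protein read-out. LC50 is the concentration causing 50% cell death (-50% growth) versus control. The value is the mean graph midpoint of log LC50 over all lines.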

Tumor Cell line [4] = assay: In-vitro cytotoxicity of Drug molar concentration causing 50% cell growth inhibition against Human tumor cell lines; format: functional
Outline: (§3)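 Sixty human tumor cell lines covering nine cancer types. Continuous drug exposure for 48 h, with growth or viability read by sulforhodamine B protein assay. Dose-response curves were run at a minimum of five concentrations at 10-fold dilutions. GI50 (50% growth inhibition) and TGI (0% growth) were calculated relative to control and reported as log mean graph midpoints across all cell lines.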

[5] = test system: Panel leukemia (Carcinoma cell lines); assay: Drug concentration causing 50% lethality against human cancer line leukemia; format: functional; settings: read-out: Log LC50 (the source's name) (converted); outline: as §2
Tumor Cell line [6] = assay: In vitro cytotoxicity of drug concentration causing total cell growth inhibition; format: functional, Homo sapiens; settings: read-out: Log TGI (converted); outline: as §3
CNS carcinoma cell = assay: Drug concentration causing 50% lethality against human cancer line of CNS; format: functional; outline: as §2
Ovarian carcinoma cell = assay: Drug concentration causing 50% lethality against ovarian human cancer line; format: functional; settings: read-out: Log LC50 (the source's name) (converted); outline: as §2
Renal cancer cell line = assay: Drug concentration causing 50% lethality against renal human cancer line; format: functional; settings: read-out: Log LC50 (the source's name) (converted); outline: as §2
Melanoma cell = assay: Drug concentration causing 50% lethality against human cancer line melanoma; format: functional; settings: read-out: Log LC50 (the source's name) (converted); outline: as §2
[7] = Homo sapiens, Ovarian carcinoma cell
[8] = Homo sapiens, Renal cancer cell line

COc1cc2c(cc1O)N=C[C@@H]1CCCN1C2=O
ΔTm (Bos taurus [1]): 0.7 °C
ΔTm (Bos taurus [2]): 0.3 °C

COc1cc2c(cc1OCCCCOc1cc3c(cc1OC)C(=O)N1CCC[C@H]1C(=O)N3)N=C[C@@H]1CCCN1C2=O
ΔTm (Bos taurus [1]): 8.5 °C
CC50 (Prostatic carcinoma cell): 67.6 µM
LC50 (Breast carcinoma cell): 53.7 µM
CC50 (Homo sapiens; Homo sapiens): 58.9 µM
LC50 (50% lethal concentration) (Colon carcinoma cell): 57.5 µM
CC50 (Tumor Cell line [3]; Homo sapiens, Tumor Cell line): 50.1 µM
ΔTm (Bos taurus [2]): 5 °C
GI50 (Tumor Cell line [4]; Homo sapiens, Tumor Cell line): 7.24 µM
CC50 [5]: 24.4 µM
TGI (Tumor Cell line [6]; Homo sapiens, Tumor Cell line): 20.4 µM
LC50 (CNS carcinoma cell): 45.7 µM
CC50 (Ovarian carcinoma cell; [7]): 58.9 µM
CC50 (Renal cancer cell line; [8]): 55 µM
CC50 (Melanoma cell; Homo sapiens, Melanoma cell): 41.7 µM

COc1cc2c(cc1OCCCOc1cc3c(cc1OC)C(=O)N1CCC[C@H]1C(=O)N3)N=C[C@@H]1CCCN1C2=O
ΔTm (Bos taurus [1]): 7 °C
CC50 (Prostatic carcinoma cell): > 100 µM
CC50 (Homo sapiens; Homo sapiens): > 100 µM
CC50 (Tumor Cell line [3]; Homo sapiens, Tumor Cell line): 83.2 µM
ΔTm (Bos taurus [2]): 6.5 °C
GI50 (Tumor Cell line [4]; Homo sapiens, Tumor Cell line): 13.2 µM
CC50 [5]: 33.1 µM
TGI (Tumor Cell line [6]; Homo sapiens, Tumor Cell line): 42.7 µM
CC50 (Ovarian carcinoma cell; [7]): 95.5 µM
CC50 (Renal cancer cell line; [8]): 91.2 µM
CC50 (Melanoma cell; Homo sapiens, Melanoma cell): 83.2 µM

COc1cc2c(cc1OCCCCCOc1cc3c(cc1OC)C(=O)N1CCC[C@H]1C(=O)N3)N=C[C@@H]1CCCN1C2=O
ΔTm (Bos taurus [1]): 17 °C
CC50 (Prostatic carcinoma cell): > 100 µM
CC50 (Homo sapiens; Homo sapiens): 58.9 µM
CC50 (Homo sapiens): 79.4 µM
CC50 (Tumor Cell line [3]; Homo sapiens, Tumor Cell line): 44.7 µM
CC50 (Tumor Cell line [3]): 27.5 µM
ΔTm (Bos taurus [2]): 14 °C
GI50 (Tumor Cell line [4]): 0.12 µM
GI50 (Tumor Cell line [4]; Homo sapiens, Tumor Cell line): 0.115 µM
TGI (Tumor Cell line [6]; Homo sapiens, Tumor Cell line): 2.24 µM
TGI (Tumor Cell line [6]): 1.12 µM
CC50 (Ovarian carcinoma cell; [7]): 87.1 µM
CC50 (Ovarian carcinoma cell): 60.3 µM
CC50 (Renal cancer cell line; [8]): 51.3 µM
CC50 (Renal cancer cell line): 44.7 µM
CC50 (Melanoma cell): 10 µM and 3.31 µM

COc1cc2c(cc1OCCCOc1cc3c(cc1OC)C(=O)N1CCC[C@H]1C=N3)N=C[C@@H]1CCCN1C2=O
ΔTm (Bos taurus [2]): 10.2 °C
